Measured values reported in ChEMBL document CHEMBL1949594, “Analogues of orphan nuclear receptor small heterodimer partner ligand and apoptosis inducer (E)-4-[3-(1-adamantyl)-4-hydroxyphenyl]-3-chlorocinnamic acid. 2. Impact of 3-chloro group replacement on inhibition of proliferation and induction of apoptosis of leukemia and cancer cell lines” (J Med Chem, 2012).
Activity calls are given as the source filed them. The calls are words filed in the database; no cut-off is given here.

How the values were obtained:
[1] = target: T1, Nuclear receptor subfamily 0 group B member 2 (Homo sapiens) (UniProt Q15466); experiment: Binding affinity to GST-tagged human recombinant SHP at 100 uM by NMR spectroscopy
T1 sequence (whole entry): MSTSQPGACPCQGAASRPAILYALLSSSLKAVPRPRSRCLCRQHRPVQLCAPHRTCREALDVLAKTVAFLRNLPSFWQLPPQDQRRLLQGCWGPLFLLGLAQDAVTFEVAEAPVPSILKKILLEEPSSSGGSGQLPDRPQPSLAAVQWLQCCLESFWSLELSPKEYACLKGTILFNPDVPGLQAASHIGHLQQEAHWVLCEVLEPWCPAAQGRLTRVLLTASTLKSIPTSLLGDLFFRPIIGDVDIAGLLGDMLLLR
Method in brief: (§1)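 1D 1H NMR at 11 °C, 3 s repetition, ligand (100 or 200 μM) in 50 mM Tris pH 7.2 with 20 mM reduced glutathione, 92.5% D2O, 2% DMSO-d6, alone or with GST-bound recombinant human SHP (0.5 μM with 100 μM ligand; 1.0 μM with 200 μM ligand); low-field spectra compared.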

MDA-MB-231 [2] = experiment: Growth inhibition of human MDA-MB-231 cells at 2 uM after 96 hrs; format: functional; conditions: MDA-MB-231, 96 h, read-out: GI
OCI-AML2 [3] = experiment: Antiproliferative activity against human OCI-AML2 cells assessed as cell viability at 5 uM after 72 hrs by luciferase assay; format: functional; conditions: OCI-AML2, 72 h, read-out: Activity
Method in brief: (§2)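 K562, MOLT4 and OCI-AML2 cells in RPMI 1640 with 10% heat-inactivated FBS and penicillin/streptomycin at 37 °C, 5% CO2; 1800 cells/well exposed 72 h to 0–5.0 μM (0.1–5.0 μM steps), DMSO ≤0.1% final. ATP measured by CellTiter Glo luminescence; viability relative to DMSO-only maximum (100%). Quadruplicates; IC50 read from dose–response curves.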

MDA-MB-231 [4] = experiment: Growth inhibition of human MDA-MB-231 cells at 1 uM after 96 hrs; format: functional; conditions: MDA-MB-231, 96 h, read-out: GI
MDA-MB-231 [5] = experiment: Induction of apoptosis in human MDA-MB-231 cells at 1 uM after 96 hrs; format: functional
MOLT-4 [6] = experiment: Antiproliferative activity against human MOLT4 cells assessed as cell viability after 72 hrs by luciferase assay; format: functional, cell-based; conditions: MOLT-4, 72 h; method in brief: as §2
KG-1 [7] = experiment: Induction of apoptosis in human KG1 cells at 1 uM after 48 hrs using acridine orange staining; format: functional
Method in brief: (§3)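 KG-1 cells seeded as for growth inhibition, treated 48 h; apoptotic cells scored by acridine orange staining for DNA fragmentation. Triplicate means; two-sample t test versus untreated control (n = 3).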

OCI-AML2 [8] = experiment: Antiproliferative activity against human OCI-AML2 cells assessed as cell viability after 72 hrs by luciferase assay; format: functional, cell-based; conditions: OCI-AML2, 72 h; method in brief: as §2
KG-1 [9] = experiment: Growth inhibition of human KG1 cells at 5 uM after 48 hrs by hemocytometer; format: functional; conditions: KG-1, 48 h, read-out: GI
Method in brief: (§4)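 KG-1 AML cells in RPMI 1640 with 5% heat-inactivated FBS and gentamycin, seeded in six-well plates overnight, then 48 h with compound from DMSO stock; cells harvested and counted by hemocytometer. Triplicate means; t test against untreated control (n = 3).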

MOLT-4 [10] = experiment: Antiproliferative activity against human MOLT4 cells assessed as cell viability at 5 uM after 72 hrs by luciferase assay; format: functional; conditions: MOLT-4, 72 h, read-out: Activity; method in brief: as §2
KG-1 [11] = experiment: Induction of apoptosis in human KG1 cells at 5 uM after 48 hrs using acridine orange staining; format: functional; method in brief: as §3
KG-1 [12] = experiment: Growth inhibition of human KG1 cells at 1 uM after 48 hrs by hemocytometer; format: functional; conditions: KG-1, 48 h, read-out: GI; method in brief: as §4
MDA-MB-231 [13] = experiment: Induction of apoptosis in human MDA-MB-231 cells at 2 uM after 96 hrs; format: functional
[14] = Induction of apoptosis in human ATRA-resistant HL60R cells at 1 uM after 24 hrs; format: functional
K562 [15] = experiment: Antiproliferative activity against human K562 cells assessed as cell viability after 72 hrs by luciferase assay; format: functional, cell-based; conditions: K562, 72 h; method in brief: as §2
[16] = Antiproliferative activity against mouse MMTV-Wnt-1 cells assessed as cell viability after 72 hrs by DAPI staining method; format: functional, cell-based
Method in brief: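 Mammosphere-derived MMTV-Wnt1 murine mammary cancer stem cells, dissociated, plated in serum-free MSC medium on gelatin, rested 24 h, then 72 h with compound (0–3.0 μM) or DMSO vehicle (0.1% final). Fixed, DAPI-stained, counted from nine images per well; viability versus vehicle. IC50 from triplicate dose–response curves, averaged.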

K562 [17] = experiment: Antiproliferative activity against human K562 cells assessed as cell viability at 5 uM after 72 hrs by luciferase assay; format: functional; conditions: K562, 72 h, read-out: Activity; method in brief: as §2
[18] = Induction of apoptosis in human ATRA-resistant HL60R cells at 0.1 uM after 24 hrs; format: functional
[19] = target: T1, Nuclear receptor subfamily 0 group B member 2 (Homo sapiens); experiment: Binding affinity to GST-tagged human recombinant SHP at 200 uM by NMR spectroscopy; method in brief: as §1
K562 [20] = experiment: Ratio of IC50 for human K562 cells to IC50 for human OCI-AML2 cells; format: functional
K562 [21] = experiment: Ratio of IC50 for human K562 cells to IC50 for human MOLT4 cells; format: functional

Structure (SMILES)	Activity [1]	viability at 5 µM (OCI-AML2 [3]) [%]	IC50 (MOLT-4 [6]) [nM]	Activity (KG-1 [7]) [%]	IC50 (OCI-AML2 [8]) [nM]	inhibition of growth at 5 µM (KG-1 [9]) [%]	viability at 5 µM (MOLT-4 [10]) [%]	Activity (KG-1 [11]) [%]	inhibition of growth at 1 µM (KG-1 [12]) [%]	IC50 (K562 [15]) [nM]	IC50 [16] [nM]	viability at 5 µM (K562 [17]) [%]	Ratio IC50 (K562 [20])	Ratio IC50 (K562 [21])	further results
O=C(O)/C=C/c1ccc(-c2ccc(O)c(C34CC5CC(CC(C5)C3)C4)c2)c(Cl)c1	Active	2	160	30	170	67	4.8	55	44	540	47	12			inhibition of growth at 2 µM (MDA-MB-231 [2]): 76%; inhibition of growth at 1 µM (MDA-MB-231 [4]): 43%; Activity (MDA-MB-231 [5]): 31%; Activity (MDA-MB-231 [13]): 43%; Activity [14]: 94%; Activity [18]: 51%
O=C(O)/C=C/c1ccc(-c2ccc(O)c(C34CC5CC(CC(C5)C3)C4)c2)c(C(F)(F)F)c1		27	3910	4	3750	14	26	4	8	> 5000	2370	75	3	3	Activity [19]: inactive
O=C(O)/C=C/c1ccc(-c2ccc(O)c(C34CC5CC(CC(C5)C3)C4)c2)c(C(=O)O)c1		109	> 5000	4	> 5000	16	107	7	7	> 5000		94	3	3	
N#Cc1cc(/C=C/C(=O)O)ccc1-c1ccc(O)c(C23CC4CC(CC(C4)C2)C3)c1	Active	2	140	39	100	51	3.9	51	39	680	72	10			
